From ChEMBL document CHEMBL4609990, “Design and synthesis of cyanamides as potent and selective N-acylethanolamine acid amidase inhibitors” (Bioorg Med Chem, 2020)
pIC50: −log10 of the molar value.

Experiments:
[1] = molecular target: T1, N-acylethanolamine-hydrolyzing acid amidase (Homo sapiens, UniProt Q02083); experiment: Inhibition of activated human NAAA using fluorogenic PAMCA and N-4-methylcoumarin as substrate incubated for 90 mins by fluorescence based assay
T1 sequence (Q02083 whole entry): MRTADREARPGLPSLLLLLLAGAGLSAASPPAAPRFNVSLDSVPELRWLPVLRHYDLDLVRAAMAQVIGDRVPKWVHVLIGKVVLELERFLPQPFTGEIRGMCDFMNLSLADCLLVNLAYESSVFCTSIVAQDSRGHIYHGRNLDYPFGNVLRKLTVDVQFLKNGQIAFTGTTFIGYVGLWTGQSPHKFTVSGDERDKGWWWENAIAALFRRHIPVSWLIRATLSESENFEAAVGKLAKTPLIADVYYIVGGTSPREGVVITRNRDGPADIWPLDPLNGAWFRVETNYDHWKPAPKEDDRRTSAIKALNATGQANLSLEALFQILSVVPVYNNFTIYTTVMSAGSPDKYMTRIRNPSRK
Outline: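 Purified activated hNAAA (final 0.25 µg/mL) in 100 mM citrate-phosphate pH 4.5, 3 mM DTT, 0.1% Triton X-100, 0.05% BSA, 150 mM NaCl; compound in DMSO preincubated 90 min at room temperature. PAMCA added (final 5 µM), reaction at 37 °C for 90 min, fluorescence ex 360/em 460 nm read every 10 min. RFU converted to AMC via AMC standard curve. IC50 from eight concentrations, triplicate.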

[2] = molecular target: T2, Fatty-acid amide hydrolase 1 (Homo sapiens, UniProt O00519); experiment: Inhibition of recombinant human FAAH expressed in Escherichia coli using fluorogenic AAMCA as substrate by fluorimetric assay
T2 sequence (O00519 whole entry): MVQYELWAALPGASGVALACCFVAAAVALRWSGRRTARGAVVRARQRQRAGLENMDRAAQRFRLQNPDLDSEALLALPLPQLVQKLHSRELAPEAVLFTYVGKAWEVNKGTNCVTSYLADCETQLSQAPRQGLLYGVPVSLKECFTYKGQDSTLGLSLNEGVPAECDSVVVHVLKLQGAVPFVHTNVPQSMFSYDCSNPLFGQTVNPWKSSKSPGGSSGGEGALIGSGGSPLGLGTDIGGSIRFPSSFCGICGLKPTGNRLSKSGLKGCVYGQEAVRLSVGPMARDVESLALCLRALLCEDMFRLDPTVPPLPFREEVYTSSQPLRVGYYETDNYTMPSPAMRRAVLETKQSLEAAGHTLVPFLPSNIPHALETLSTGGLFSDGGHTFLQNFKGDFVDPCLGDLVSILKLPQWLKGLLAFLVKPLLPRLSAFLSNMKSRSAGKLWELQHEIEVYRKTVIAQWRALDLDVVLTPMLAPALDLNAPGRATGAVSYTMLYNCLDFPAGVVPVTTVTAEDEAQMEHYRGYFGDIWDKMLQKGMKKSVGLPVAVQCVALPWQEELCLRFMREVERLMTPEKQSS
Outline: (§1)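 Human recombinant FAAH expressed in E. coli and purified; fluorometric assay with arachidonoyl 7-amino-4-methylcoumarin amide (AAMCA) as substrate; IC50 by curve fitting, or percent inhibition at 1 µM.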

[3] = molecular target: T3, Fatty-acid amide hydrolase 1 (Homo sapiens) (UniProt O00519); experiment: Inhibition of recombinant human FAAH expressed in Escherichia coli at 1 uM using fluorogenic AAMCA as substrate by fluorimetric assay relative to control; outline: as §1
T3 sequence (whole entry): T2 sequence (O00519 whole entry)

[4] = Half life in human plasma by HPLC analysis
[5] = molecular target: T4, Monoglyceride lipase (Homo sapiens) (UniProt Q99685); experiment: Inhibition of recombinant human hexaHis-tagged MGL expressed in Escherichia coli BL21 (DE3) at 1 uM using fluorogenic AHMMCE as substrate preincubated for 1 hr followed by substrate addition by fluorimetric assay relative to control
T4 sequence (whole entry): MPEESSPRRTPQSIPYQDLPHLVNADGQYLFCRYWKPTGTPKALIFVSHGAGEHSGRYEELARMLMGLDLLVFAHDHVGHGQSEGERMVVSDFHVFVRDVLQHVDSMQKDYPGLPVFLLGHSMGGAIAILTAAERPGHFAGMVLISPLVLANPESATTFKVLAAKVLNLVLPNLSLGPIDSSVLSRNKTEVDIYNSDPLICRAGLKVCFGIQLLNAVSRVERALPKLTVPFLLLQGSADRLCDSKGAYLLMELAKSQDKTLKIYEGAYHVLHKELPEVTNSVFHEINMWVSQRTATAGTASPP
Outline: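 Human recombinant MGL expressed in E. coli and purified; fluorometric assay using arachidonoyl 7-hydroxy-6-methoxy-4-methylcoumarin ester (AHMMCE) as substrate; IC50 by curve fitting, or percent inhibition at 1 µM.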

[6] = Half life in rat liver microsomes at 1 uM in presence of NADPH by LC-MS/MS
[7] = Half life in human liver microsomes at 1 uM in presence of NADPH by LC-MS/MS
[8] = molecular target: T1, N-acylethanolamine-hydrolyzing acid amidase; experiment: Inhibition of NAAA (unknown origin)
[9] = molecular target: T5, N-acylethanolamine-hydrolyzing acid amidase (Homo sapiens) (UniProt Q02083); experiment: Irreversible inhibition of activated human NAAA assessed as ratio of Kinact/Ki using fluorogenic PAMCA and N-4-methylcoumarin as substrate
T5 sequence (whole entry): T1 sequence (Q02083 whole entry)

Homo sapiens [10] = species: Homo sapiens; experiment: Selectivity index, ratio of IC50 for human hexaHis-tagged MGL expressed in Escherichia coli BL21 (DE3) using fluorogenic AHMMCE as substrate preincubated for 1 hr followed by substrate addition by fluorimetric assay to IC50 human NAAA using fluorogenic PAMCA and N-4-methylcoumarin as substrate incubated for 90 mins by fluorescence based assay
Homo sapiens [11] = species: Homo sapiens; experiment: Selectivity index, ratio of IC50 for full length human ABHD6 using AHMMCE as substrate preincubated for 1 hr followed by substrate addition by fluorimetric assay to IC50 human NAAA using fluorogenic PAMCA and N-4-methylcoumarin as substrate incubated for 90 mins by fluorescence based assay
Homo sapiens [12] = species: Homo sapiens; experiment: Selectivity index, ratio of IC50 for human Cathepsin K using […] as substrate preincubated with enzyme for 90 mins followed by substrate addition by fluorimetry analysis to IC50 human NAAA using fluorogenic PAMCA and N-4-methylcoumarin as substrate incubated for 90 mins by fluorescence based assay
Homo sapiens [13] = species: Homo sapiens; experiment: Selectivity index, ratio of IC50 for recombinant human FAAH expressed in Escherichia coli using fluorogenic AAMCA as substrate by fluorimetric assay to IC50 human NAAA using fluorogenic PAMCA and N-4-methylcoumarin as substrate incubated for 90 mins by fluorescence based assay
[14] = Half life in artificial gastric fluid by HPLC analysis; format: physicochemical
Outline: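 Compound at 200 μM incubated in artificial gastric juice; reaction quenched with acetonitrile and samples analysed by HPLC to estimate half-life (min).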

[15] = Half life in rat plasma by HPLC analysis

Q: With `COc1ccc(-c2ccc(COC3(c4cccnc4)CN(C#N)C3)c(F)c2)cc1F` as the compound, how does the pIC50 [1] read?
A: 8.34

Q: What about the pIC50 [2] of the same compound?
A: 8.70

Q: With `N#Cc1ccccc1-c1cc(Oc2ccccc2)ccc1COC1CN(C#N)C1` as the compound, how does the pIC50 [1] read?
A: 8.18

Q: Which results are given for `COc1cccc(-c2ccc(C(=O)NC3(C)CN(C#N)C3)cc2)c1`?
A: inhibition [3]: 23%; pIC50 [1]: 8.80; half-life [4]: 15 h; inhibition [5]: 11%

Q: Which half-life at 1 µM ([6]; microsomes) does the source give for `COc1cccc(-c2ccc(COC3(c4ccccc4)CN(C#N)C3)cc2)c1` here?
A: 0.242 h

Q: What about the pIC50 [1] of the same compound?
A: 8.04

Q: What about the inhibition [5] of the same compound?
A: 19.5%

Q: And the half-life at 1 µM ([7]; microsomes)?
A: 0.255 h

Q: And the pIC50 [2]?
A: 7.21

Q: With `N#CN1CC(Oc2ccc(-c3ccccc3)cc2)C1` as the compound, how does the pIC50 [1] read?
A: 7.54

Q: With `C[C@H]1[C@H](NC(=O)OCCCCC2CCCCC2)C(=O)N1c1cccc(S(C)(=O)=O)c1` as the compound, how does the pIC50 [8] read?
A: 8.22

Q: With `COc1ccc(-c2cc(Oc3ccccc3)ccc2COC2CN(C#N)C2)cc1` as the compound, how does the pIC50 [1] read?
A: 8.24

Q: With `N#CN1CC(OCc2ccc(-c3ccc(F)cc3)cc2)C1` as the compound, how does the pIC50 [1] read?
A: 9.17

Q: And the Ratio [9]?
A: 2.09 ×10⁶ /M/s

Q: With `COc1cccc(-c2ccc(COC3CN(C#N)C3)c(C(F)(F)F)c2)c1` as the compound, how does the pIC50 [1] read?
A: 9.07

Q: What about the Ratio [9] of the same compound?
A: 1.4 ×10⁶ /M/s

Q: Which results are given for `COc1cccc(-c2ccc(S(=O)(=O)N3CCC34CN(C#N)C4)cc2)c1`?
A: pIC50 [1]: 8.55; Ratio IC50 (Homo sapiens [10]): > 100; Ratio IC50 (Homo sapiens [11]): > 100; half-life [4]: 3 h; inhibition [5]: 14%; Ratio IC50 (Homo sapiens [12]): > 100; pIC50 [2]: 7.99

Q: Which half-life at 1 µM ([6]; liver microsomes) does the source give for `N#CN1CC(OCc2ccc(-c3ccc(C(F)(F)F)cc3)cc2)C1` here?
A: 0.148 h

Q: What about the pIC50 [1] of the same compound?
A: 8.80

Q: And the half-life at 1 µM ([7]; liver microsomes)?
A: 0.113 h

Q: And the Ratio [9]?
A: 2.74 ×10⁶ /M/s

Q: With `N#CN1CC(OCc2ccc(-c3ccc4c(c3)OCO4)cc2)(c2ccccc2)C1` as the compound, how does the inhibition [3] read?
A: 99%

Q: And the pIC50 [1]?
A: 8.04

Q: And the inhibition [5]?
A: 59%

Q: What does the source list for `COc1cccc(-c2ccc(C(=O)N3CCC34CN(C#N)C4)cc2)c1`?
A: inhibition [3]: 6%; pIC50 [1]: 8.19; Ratio IC50 (Homo sapiens [10]): > 100; Ratio IC50 (Homo sapiens [13]): > 100; Ratio IC50 (Homo sapiens [11]): > 100; half-life [4]: 7.63 h; inhibition [5]: 4%; Ratio IC50 (Homo sapiens [12]): > 100

Q: With `N#Cc1ccc(-c2cc(Oc3ccccc3)ccc2COC2CN(C#N)C2)cc1` as the compound, how does the pIC50 [1] read?
A: 8.60

Q: With `COc1cccc(OC)c1-c1ccc(COC2CN(C#N)C2)cc1` as the compound, how does the pIC50 [1] read?
A: 7.17

Q: With `N#CN1CC[C@H](OCc2ccc(-c3ccccc3)cc2)C1` as the compound, how does the pIC50 [1] read?
A: 6.50

Q: With `COc1cccc(-c2ccc(C(OC3CN(C#N)C3)c3ccccc3)cc2)c1` (stereo not drawn) as the compound, how does the pIC50 [1] read?
A: 7.94

Q: With `COc1ccc(-c2ccc(COC3CN(C#N)C3)cc2)cc1` as the compound, how does the pIC50 [1] read?
A: 9.03

Q: And the Ratio [9]?
A: 3.25 ×10⁶ /M/s

Q: With `Cc1ccc(-c2ccc(COC3CN(C#N)C3)cc2)cc1` as the compound, how does the pIC50 [1] read?
A: 9.34

Q: What about the Ratio [9] of the same compound?
A: 2.24 ×10⁶ /M/s

Q: With `N#CN1CC(OCc2ccc(-c3ccccc3)cc2)C1` as the compound, how does the pIC50 [1] read?
A: 8.55

Q: What about the Ratio [9] of the same compound?
A: 3.03 ×10⁶ /M/s

Q: Which results are given for `COc1cccc(-c2ccc(COC3CN(C#N)C3)cc2)c1`?
A: half-life at 1 µM ([6]; microsomes): 0.167 h; pIC50 [1]: 9.05; half-life [14]: 7.5 h; half-life [4]: 3.4 h; half-life at 1 µM ([7]; microsomes): 0.187 h; Ratio [9]: 3.05 ×10⁶ /M/s; half-life [15]: 3.15 h
